Experiments:
[1] = test system: Plasmodium yoelii nigeriensis; experiment: In Vitro inhibition of Heme Oxygenase in Cell-free parasite Plasmodium yoelii at concentration 10 uM;NI denotes nil inhibition; format: functional
In short: (§1)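 Heme oxygenase activity was measured as bilirubin formation in a post-mitochondrial fraction. The parasite enzyme came from cell-free P. yoelii, isolated from infected blood by density gradient centrifugation and saponin lysis. The host enzyme came from infected liver. Compounds were tested at 10–100 µM and preincubated for 10 min before the reaction was started.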

[2] = test system: Plasmodium yoelii nigeriensis; experiment: Inhibition of heme oxygenase in Plasmodium yoelii nigeriensis isolated from infected mice (Mus musculus) (oral); format: functional
In short: (§2)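 Swiss albino mice carried P. yoelii nigeriensis tolerant to CQ up to 120 mg/kg. They received compound orally at 15 mg/kg body wt for 5 days. Parasites were then isolated from blood by density gradient centrifugation and saponin lysis, and enzyme inhibition was measured as percent inhibition.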

[3] = test system: Plasmodium yoelii nigeriensis; experiment: In Vitro inhibition of Heme Oxygenase in Cell-free parasite Plasmodium yoelii at concentration 50 uM;NI denotes nil inhibition; format: functional; in short: as §1
[4] = target: T1, Glutathione S-transferase (Plasmodium yoelii yoelii) (UniProt Q7REH6); experiment: Inhibition of Glutathione S-transferase in Plasmodium yoelii nigeriensis isolated from infected mice (Mus musculus) (oral); settings: concentration not given here; in short: as §2
T1 sequence (whole entry): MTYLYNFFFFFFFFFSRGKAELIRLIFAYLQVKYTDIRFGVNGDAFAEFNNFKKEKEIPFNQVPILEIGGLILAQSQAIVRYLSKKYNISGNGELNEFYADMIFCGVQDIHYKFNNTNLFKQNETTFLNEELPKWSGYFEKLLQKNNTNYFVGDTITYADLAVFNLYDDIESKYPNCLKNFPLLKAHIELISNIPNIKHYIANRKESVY

[5] = test system: Plasmodium yoelii nigeriensis; experiment: In Vitro inhibition of Heme Oxygenase in Cell-free parasite Plasmodium yoelii at concentration 100 uM; format: functional; in short: as §1
[6] = test system: Plasmodium yoelii nigeriensis; experiment: In Vitro inhibition of Heme Oxygenase in Cell-free parasite Plasmodium yoelii at concentration 100 uM;NI denotes nil inhibition; format: functional; in short: as §1
[7] = test system: Plasmodium yoelii nigeriensis; experiment: In Vitro inhibition of Heme Oxygenase in Cell-free parasite Plasmodium yoelii at concentration 10 uM; format: functional; in short: as §1
[8] = test system: Plasmodium yoelii nigeriensis; experiment: In Vitro inhibition of Heme Oxygenase in Cell-free parasite Plasmodium yoelii at concentration 50 uM; format: functional; in short: as §1
Mus musculus [9] = species: Mus musculus; experiment: In Vitro evaluation on percentage inhibition in Heme Oxygenase at concentration 100 (uM) of infected host
In short: (§3)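 Heme oxygenase from liver of P. yoelii-infected host, post-mitochondrial fraction, run as the host-enzyme counterpart to the cell-free parasite assay. Test compounds at 10-100 µM were preincubated in the assay system for 10 min before starting the reaction. Activity was followed by bilirubin formation and reported as percent inhibition.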

Mus musculus [10] = species: Mus musculus; experiment: In Vitro evaluation on percentage inhibition in Heme Oxygenase at concentration 50 (uM) of infected host; in short: as §3

inhibition [4] | inhibition (Mus musculus [9]) | inhibition (Mus musculus [10]) | Structure (SMILES) | NI [1] | Inhibition [2] | NI [3] | inhibition [5] | NI [6] | inhibition [7] | inhibition [8]
90% |  |  | CCN(CC)CCCN1CC/C(=C\c2ccc(OCCN3CCCC3)cc2)C1 | No inhibition | 79% | No inhibition | 100% | No inhibition | 100% | 100%
 | 19% | 15% | COc1ccc(CCN(C)CCCC(C#N)(c2ccc(OC)c(OC)c2)C(C)C)cc1OC (configuration not stated) |  |  |  | 100% |  |  | 100%

Reference: ChEMBL document CHEMBL1133641, “A new class of potential chloroquine-resistance reversal agents for Plasmodia: syntheses and biological evaluation of 1-(3'-diethylaminopropyl)-3-(substituted phenylmethylene)pyrrolidines” (2000)
